{"data": "Experimental data gathered from unrelated publications", "note": "Compare with care: the assays were run in different laboratories."}
{"Structure (SMILES)": "Oc1cc(O)c2c(c1)O[C@H](c1cc(O)c(O)c(O)c1)[C@@H](O)C2", "tested on": "Streptococcus mutans", "assay": "microbial growth, broth dilution", "setting": "24 h", "endpoint": "MIC", "value": "100 µg/mL"}
{"Structure (SMILES)": "CN[C@H](CC(C)C)C(=O)N[C@H]1C(=O)N[C@@H](CC(N)=O)C(=O)N[C@H]2C(=O)N[C@H]3C(=O)N[C@H](C(=O)N[C@H](C(=O)O)c4cc(O)cc(O)c4-c4cc3ccc4O)[C@H](O)c3ccc(c(Cl)c3)Oc3cc2cc(c3O[C@@H]2O[C@H](CO)[C@@H](O)[C@H](O)[C@H]2O[C@H]2C[C@](C)(N)[C@H](O)[C@H](C)O2)Oc2ccc(cc2Cl)[C@H]1O", "tested on": "Streptococcus pyogenes", "assay": "microbial growth", "setting": "clinical isolate", "endpoint": "MIC90", "value": "1 µg/mL"}
{"Structure (SMILES)": "O=C1OC[C@H]2OC(O)[C@H](O)[C@@H](O)[C@@H]2OC(=O)c2cc(O)c(O)c(O)c2-c2c(O)c(O)c3oc(=O)c4c(c(O)c(O)c5oc(=O)c2c3c54)-c2c1cc(O)c(O)c2O (mixture of isomers)", "tested on": "Streptococcus mutans", "assay": "microbial killing, broth dilution", "endpoint": "MBC", "value": "400 µg/mL"}
{"Structure (SMILES)": "Cc1nc(Nc2ncc(C(=O)Nc3c(C)cccc3Cl)s2)cc(N2CC[C@H](O)C2)n1", "tested on": "WSUDLCL2", "assay": "cell growth or viability, ATP luminescence", "setting": "72 h", "endpoint": "IC50", "value": "> 10000 nM"}
{"Structure (SMILES)": "c1ccc(Oc2ccc(Nc3c4c(nc5ccccc35)CCC4)cc2)cc1", "tested on": "Leishmania infantum", "assay": "parasite growth, MTT", "setting": "promastigote", "endpoint": "EC50", "value": "539 nM"}
{"Structure (SMILES)": "COc1ccc2oc(-c3ccc4nc(N)oc4c3)c/c(=N\\c3ccccc3NC(=O)CCN)c2c1", "tested on": "HCT-116", "assay": "cell growth or viability, CCK-8", "setting": "1 µM", "endpoint": "inhibition", "value": "45.5%"}
{"Structure (SMILES)": "C[C@@H]1O[C@@H](OC[C@H]2O[C@@H](Oc3c(-c4ccc(O)c(O)c4)oc4cc(O)cc(O)c4c3=O)[C@H](O)[C@@H](O)[C@@H]2O)[C@H](O)[C@H](O)[C@H]1O", "tested on": "Streptococcus mutans", "assay": "microbial growth, disc diffusion", "setting": "500 µg/disc", "endpoint": "inhibition zone", "value": "14 mm"}
{"Structure (SMILES)": "C[C@H](Nc1ccc2c(c1)OCCn1cc(N3C(=O)OC[C@H]3C(F)F)nc1-2)C(N)=O", "tested on": "KYSE-510", "assay": "cell growth or viability, ATP luminescence", "setting": "5 days", "endpoint": "EC50", "value": "87.8 nM"}
{"Structure (SMILES)": "COCCC(=O)Nc1ccccc1/N=c1\\cc(-c2ccc3c(c2)OCO3)oc2ccccc12", "tested on": "HCT-116", "assay": "cell growth or viability, CCK-8", "setting": "1 µM", "endpoint": "inhibition", "value": "7.96%"}
{"Structure (SMILES)": "CCOc1ccc(Nc2c3c(nc4ccccc24)CCC3)cc1", "tested on": "Leishmania infantum", "assay": "parasite growth, MTT", "setting": "promastigote", "endpoint": "IC50", "value": "640 nM"}
{"Structure (SMILES)": "NCCC(=O)Nc1ccc(/N=c2\\cc(-c3ccc4c(c3)OCO4)oc3ccccc23)cc1", "tested on": "HCT-116", "assay": "cell growth or viability, CCK-8", "setting": "1 µM", "endpoint": "inhibition", "value": "12.2%"}
{"Structure (SMILES)": "C=C[C@]1(C)C[C@@H](OC(=O)CS[C@@H]2C[C@H]3CC[C@@H](C2)N3C)[C@]2(C)[C@H](C)CC[C@]3(CCC(=O)[C@H]32)[C@@H](C)[C@@H]1O", "tested on": "Streptococcus pyogenes", "assay": "microbial growth", "setting": "clinical isolate", "endpoint": "MIC90", "value": "0.0312 µg/mL"}
